Results as given in PMC5010146 (European journal of medicinal chemistry, 2016).
One block for each compound: values may come before it.

What was measured:
[1] = biological target: T1, human 15-lipoxygenase-1 (15-LOX-1) (Homo sapiens, UniProt P16050); experiment: Michaelis-Menten enzyme kinetics analysis of 15-LOX-1 inhibition; type: biochemical; details: Lineweaver-Burk: Km increases, Vmax constant
T1 sequence (P16050 1-662): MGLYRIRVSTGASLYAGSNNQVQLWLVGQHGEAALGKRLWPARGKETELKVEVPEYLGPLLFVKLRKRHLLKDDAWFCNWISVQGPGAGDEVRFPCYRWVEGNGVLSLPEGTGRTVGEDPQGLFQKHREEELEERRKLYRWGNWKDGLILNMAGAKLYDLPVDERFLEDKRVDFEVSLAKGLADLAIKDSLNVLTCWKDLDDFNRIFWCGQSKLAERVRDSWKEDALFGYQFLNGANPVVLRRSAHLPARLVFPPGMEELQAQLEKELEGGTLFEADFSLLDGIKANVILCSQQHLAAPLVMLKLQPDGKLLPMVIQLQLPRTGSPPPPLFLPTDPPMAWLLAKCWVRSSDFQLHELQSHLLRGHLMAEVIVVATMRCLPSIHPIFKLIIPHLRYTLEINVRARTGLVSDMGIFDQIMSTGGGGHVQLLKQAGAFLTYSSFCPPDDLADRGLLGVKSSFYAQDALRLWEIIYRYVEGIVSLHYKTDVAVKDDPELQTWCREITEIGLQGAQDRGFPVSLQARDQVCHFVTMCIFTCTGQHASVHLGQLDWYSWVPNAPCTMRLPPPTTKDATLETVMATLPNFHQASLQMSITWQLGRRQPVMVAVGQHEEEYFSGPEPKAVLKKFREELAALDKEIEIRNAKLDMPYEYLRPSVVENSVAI

[2] = test system: HT-22 cells; experiment: Glutamate-induced cell death, xCELLigence impedance and MTT; type: cell-based
[3] = test system: HT-22 cells; experiment: Glutamate-induced lipid peroxidation, BODIPY staining, FACS; type: cell-based; details: 1 μM, 16 h after initiation of glutamate challenge
In short: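 HT-22 cells were seeded at 5x10^4 per well, left overnight, then exposed to 4 mM glutamate with or without test compound (10 µM) or 1 µM reference inhibitor for 6–7 h or 14–16 h. Staining used BODIPY 581/591 C11 (2 µM final, 1 h, 37°C). The red-to-green fluorescence shift was read by FACS at 488 nm excitation. At least three independent experiments, triplicates.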

[4] = test system: 15-LOX-1; details: mouse, transient cerebral ischemia; cited from earlier work
[5] = biological target: T2, 15-LOX-1 (Homo sapiens, UniProt P16050); experiment: 15-LOX-1 enzyme inhibition, UV absorbance; type: biochemical
T2 sequence (P16050 1-662): T1 sequence (P16050 1-662)

inhibitory potency in words [5]: inactive
SMILES: CCCCNC(=O)c1cc(-c2ccc(Br)cc2)sc1N [Compound 3m, 2-amino-5-(4-bromophenyl)-N-butylthiophene-3-carboxamide]

inhibitory potency in words [5]: inactive
SMILES: CCCCNC(=O)c1cc(-c2ccc(Cl)cc2)sc1N [Compound 3l, 2-amino-N-butyl-5-(4-chlorophenyl)thiophene-3-carboxamide]

Second part, the compound before the results:

SMILES: CCCCNC(=O)c1cc(-c2ccccc2)sc1N [Compound A9, 2-amino-N-butyl-5-phenylthiophene-3-carboxamide]
mechanism of 15-LOX-1 inhibition [1]: competitive inhibition
time of addition after glutamate challenge at which cells were still protected ([2]; post-treatment 5 and 10 μM, added 2-8 h after glutamate): up to 8 h

SMILES: c1ccc2c(c1)SCc1c-2[nH]c2ccccc12 [PD-146176]
protection against glutamate toxicity compared with ThioLox ([2]; 1 μM): Comparable results
effect on boost of lipid peroxides [3]: significantly attenuated
effect on infarct size [4]: significantly reduced the infarct size

SMILES: CCCCNC(=O)c1cc(Cc2ccccc2)sc1N [Compound 3n, 2-amino-5-benzyl-N-butylthiophene-3-carboxamide]
inhibitory potency in words [5]: inactive
